This passage reports K, Total release and Relative rate results from ChEMBL document CHEMBL1122159, “Effects of certain hallucinogenic amphetamine analogues on the release of [3H]serotonin from rat brain synaptosomes” (J Med Chem, 1982).

Assay type in all cases: functional
The species named for assay [1] is Rattus norvegicus. Kind of assay: Ability to induce [3H]5-HT release from prelabeled rat whole brain synaptosome preparations at 10e-6 M concentration. The procedure, abridged:
(§1)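 Rat whole brain homogenised in ice-cold 0.32 M sucrose. Synaptosomes were isolated on a 1.2/0.8 M sucrose step gradient, preincubated 5 min at 37 °C in oxygenated Krebs-Henseleit, then loaded 5 min with [3H]5-HT (10^-7 M). Filter-retained synaptosomes were washed and superfused at 0.5 mL/min. 1-min fractions were counted for 5 min before and 10 min after drug addition. Efflux rate constant K taken from semilog plots; means of 3-4 experiments.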

The species entered for assay [2] is Rattus norvegicus. Kind of assay: Ability to induce [3H]-5-HT release from prelabeled rat whole brain synaptosome preparations at 10e-5 M concentration. The procedure, abridged: as §1
Assay [3] is filed under the species Rattus norvegicus. The assay is described as follows: Ability to induce [3H]5-HT release from prelabeled rat whole brain synaptosome preparations at 10e-7 M concentration. The procedure, abridged:
as §1

The species named for assay [4] is Rattus norvegicus. The assay is described as follows: Ability to induce [3H]-5-HT release from prelabeled rat whole brain synaptosome preparations and the activity was determined as percent of total released.
The species entered for assay [5] is Rattus norvegicus. Kind of assay: Ability to induce [3H]5-HT release from prelabeled rat whole brain synaptosome preparations and the K value was determined. The procedure, abridged: as §1
The species entered for assay [6] is Rattus norvegicus. The assay is described as follows: Ability to induce [3H]5-HT release from prelabeled rat whole brain synaptosome preparations and the K value was determined at 10e-5 M. The gist of the method:
as §1

The species entered for assay [7] is Rattus norvegicus. The assay is described as follows: Ability to induce [3H]5-HT release from prelabeled rat whole brain synaptosome preparations; Relative rate of release to that of control was determined. The gist of the method:
as §1

As to `CN[C@@H](C)Cc1ccc2c(c1)OCO2`, the results for the K in the assay listed under Rattus norvegicus [1], in the assay listed under Rattus norvegicus [2] and in the assay filed under Rattus norvegicus [3] were 2.84e+06 min⁻¹, 2.62e+06 min⁻¹ and 1.68e+06 min⁻¹, respectively.

`COc1ccc(CC(C)N)cc1` (single isomer, unassigned): the Total release in the assay filed under Rattus norvegicus [4] came to 57.8%. The K is 280 10e4min-1 in the assay filed under Rattus norvegicus [5], 2.55e+06 min⁻¹ in the assay filed under Rattus norvegicus [1], 2.3e+06 min⁻¹ in the assay filed under Rattus norvegicus [6] and 1.34e+06 min⁻¹ in the assay filed under Rattus norvegicus [3]. Besides, the Relative rate in the assay listed under Rattus norvegicus [7] was 1.76.

Consider `COc1ccc(C[C@@H](C)N)cc1`, for which the K in the assay filed under Rattus norvegicus [1] was determined as 2.28e+06 min⁻¹; in the assay filed under Rattus norvegicus [2], 3.07e+06 min⁻¹; in the assay listed under Rattus norvegicus [3] it was 1.39e+06 min⁻¹.

For the molecule `CN[C@H](C)Cc1ccc2c(c1)OCO2`, the K in the assay filed under Rattus norvegicus [1] stood at 1.73e+06 min⁻¹; in the assay filed under Rattus norvegicus [2], 2.74e+06 min⁻¹; in the assay listed under Rattus norvegicus [3], 1.49e+06 min⁻¹.

`CC(C)(N)Cc1ccc2c(c1)OCO2`: the Total release in the assay listed under Rattus norvegicus [4] was 45.2%. This molecule yielded a K in the assay filed under Rattus norvegicus [5] of 175 min⁻¹. In addition, in the assay listed under Rattus norvegicus [7], the Relative rate stood at 1.09.

As for `C[C@@H](N)Cc1ccc2c(c1)OCO2`, the figures for the K in the assay listed under Rattus norvegicus [1], in the assay filed under Rattus norvegicus [2] and in the assay listed under Rattus norvegicus [3] were 2.02e+06 min⁻¹, 3.21e+06 min⁻¹ and 2.14e+06 min⁻¹, respectively.

`C[C@H](N)Cc1ccc2c(c1)OCO2`: the figures for the K in the assay filed under Rattus norvegicus [1], in the assay listed under Rattus norvegicus [2] and in the assay filed under Rattus norvegicus [3] were 2.42e+06 min⁻¹, 3.07e+06 min⁻¹ and 1.78e+06 min⁻¹, respectively.

On to `CNC(C)(C)Cc1ccc2c(c1)OCO2`, for which, in the assay filed under Rattus norvegicus [4], the Total release was 44.3%. The molecule also showed a K in the assay listed under Rattus norvegicus [5] of 169 min⁻¹. The molecule further showed a Relative rate in the assay filed under Rattus norvegicus [7] of 1.06.

Take `COc1ccc(CC(C)(C)N)cc1`: the Total release in the assay filed under Rattus norvegicus [4] came to 45%. This molecule had a Relative rate in the assay filed under Rattus norvegicus [7] of 1.06.
